The list is not random: actives were taken first. Their share in the collection is about 2.5%.
MC4R ag barr: human MC4R agonism via beta-arrestin; P32245; U2OS MC4R beta-arrestin complementation, luminescence; percent of melanotan II response, DMSO zero; activation, % at 8.9 µM; actives 0.98% (n = 360,000);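 active = activation above a per-plate cutoff, the mean activation of sample wells on that plate plus 3 SD, cut at about 8% in these data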
Target sequence (P32245 whole entry, looked up): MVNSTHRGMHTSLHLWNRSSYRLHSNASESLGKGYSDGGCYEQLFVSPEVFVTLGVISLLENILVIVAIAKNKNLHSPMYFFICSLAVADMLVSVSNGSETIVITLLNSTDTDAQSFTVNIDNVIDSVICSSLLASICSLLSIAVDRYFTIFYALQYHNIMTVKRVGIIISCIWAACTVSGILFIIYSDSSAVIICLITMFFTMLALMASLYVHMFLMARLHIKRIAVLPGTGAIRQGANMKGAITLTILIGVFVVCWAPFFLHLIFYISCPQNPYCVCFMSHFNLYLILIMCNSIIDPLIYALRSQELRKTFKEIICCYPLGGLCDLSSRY
sPLA2-III inh: Inhibits HGIII-sPLA2 liposome hydrolysis, primary screen | actives 0.56% (n = 370,000) | QFRET BODIPY PC-A2 liposome hydrolysis, fluorescence | inhibition, % at 12.2 µM | Q9NZ20;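 active = inhibition above mean plus 3 SD of compounds lying within the high and low control bounds, cut at about 19% in these data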
A1 inh: inhibitors of the anti-apoptotic protein A1, read as caspase activation; caspase activation, % (concentration not given with the values); AID 2462; MEF A1-2A-BIM cells, Caspase-Glo 3/7 luminescence, 3 h; percent of clofoctol response, vehicle zero; actives 0.066% (n = 330,000);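 active = over half of replicate activation scores above 10%, or exactly half above 10 with the replicate mean above 10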
Exocytosis inh: blocks lytic granule exocytosis. TALL-104 LAMP-1 surface exposure, flow cytometry; cells stimulated with thapsigargin and PMA. inhibition, % at 10 µM. actives 0.66% (n = 360,000);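 active = inhibition above about 55%, limit read from the data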
MC4R antagonist: human MC4R antagonism in cAMP assay. MC4R-expressing cells, MTII-stimulated cAMP, LANCE TR-FRET. inhibition, % at 6.5 µM. actives 0.48% (n = 360,000);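 active = inhibition above its plate's cutoff, the mean of tested wells on that plate plus 3 SD, cut at about 29% in these data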
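Material: U2OS-MC4R stable cell line | Reagent: Melanotan II challenge after compound preincubation | Doses: One concentration, 6.5 µM nominal | Incubation: 30-min compound preincubation, 1-h Melanotan II challenge, 1-h detection, room temperature | Signal: TR-FRET cAMP assay | Replicates: One well per compound, no replicates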
NTR1 ag: agonists of human neurotensin receptor NTR1 | activation, % at 20 µM | actives 0.17% (n = 330,000) | NTR1-U2OS beta-arrestin-GFP spot imaging, agonist mode | P30989 | AID 493036;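 active = activation at or above 40% of the spot to cytoplasm intensity ratio, with at least 20 cells analyzed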
Target sequence (P30989 whole entry, looked up): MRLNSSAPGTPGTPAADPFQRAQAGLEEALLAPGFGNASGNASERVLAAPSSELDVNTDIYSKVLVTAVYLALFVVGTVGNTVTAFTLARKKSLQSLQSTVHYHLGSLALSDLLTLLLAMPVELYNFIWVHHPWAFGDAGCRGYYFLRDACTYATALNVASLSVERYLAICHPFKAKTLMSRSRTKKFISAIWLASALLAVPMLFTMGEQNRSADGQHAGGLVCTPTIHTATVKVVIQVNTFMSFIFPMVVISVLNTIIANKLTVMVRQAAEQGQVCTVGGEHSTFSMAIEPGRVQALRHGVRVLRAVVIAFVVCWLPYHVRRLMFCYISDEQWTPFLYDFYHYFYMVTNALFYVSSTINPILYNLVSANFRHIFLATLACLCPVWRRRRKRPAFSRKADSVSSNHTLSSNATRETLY
U2OS cAMP counter: U2OS forskolin cAMP inhibition counter-screen. shares compounds with MC4R antagonist. parental U2OS, LANCE TR-FRET. inhibition, % at 6.5 µM. actives 26% (n = 1,600);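 active = mean inhibition over triplicates above the low-control well mean plus 3 SD, set per campaign, cut at about 13% in these data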;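 note: signal is single emission at 671 nm which falls as cellular cAMP rises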
MC4R cAMP antag: human MC4R cAMP antagonism confirmation; shares compounds with MC4R antagonist; MC4R-expressing cells, MTII-stimulated cAMP, TR-FRET; inhibition, % at 6.5 µM; actives 27% (n = 1,600); AID 602195; in the data active = inhibition above about 29%
Large screens that a line does not name were inactive (follow-up assays come after a bar, where shown).

N#CCC[C@H]1CC[C@]2(CCCN(c3ccccc3)C2)O1	none (no result: MC4R ag barr, A1 inh, Exocytosis inh, MC4R antagonist, NTR1 ag)
CC(C)CN(C(=O)COC(=O)c1nc(Cl)ccc1Cl)C1CCS(=O)(=O)C1 (stereo not given)	MC4R antagonist 35.6 | U2OS cAMP counter inactive | MC4R cAMP antag inactive
O=C(O)C(Cc1c[nH]c2ccccc12)NS(=O)(=O)c1cccc(Cl)c1Cl (stereo not given)	MC4R antagonist 28.8 | U2OS cAMP counter inactive | MC4R cAMP antag inactive
c1ccc2nc3c(ccc4ccccc43)cc2c1	none (no result: A1 inh, NTR1 ag)
CCCc1cc(=O)oc2c3c(cc(OCC(=O)N[C@@H](C)C(=O)O)c12)OC(C)(C)CC3	none
Cc1ccccc1C(=O)N1CCc2c([nH]c3ccccc23)C1C(F)(F)F (stereo not given)	MC4R antagonist 36 | U2OS cAMP counter inactive | MC4R cAMP antag inactive
COc1ccc(OC)c2sc(N(CCCN(C)C)C(=O)c3ccc(S(=O)(=O)N4CCc5ccccc5C4)cc3)nc12	A1 inh inconclusive (no result: MC4R ag barr, sPLA2-III inh, Exocytosis inh, MC4R antagonist)
CC(CCc1ccccc1)NC(=O)CN1CCSc2ccccc21 (stereo not given)	MC4R antagonist 31 | U2OS cAMP counter inactive | MC4R cAMP antag inactive
CCN(C[C@H]1N[C@@](CC)(C(=O)OC)[C@H]2C(=O)N(Cc3ccccc3)C(=O)[C@@H]12)C(=O)c1ccc(C(C)(C)C)cc1	MC4R antagonist 41 (no result: A1 inh) | U2OS cAMP counter inactive | MC4R cAMP antag inactive
CS(=O)(=O)Oc1ccc2c(c1)O/C(=C\c1cccnc1)C2=O	none
O=[N+]([O-])c1ccc(Sc2cccc3cccnc23)c([N+](=O)[O-])c1	none
CN(C)Cc1c(C(C)(C)O)[nH]c2cc(C(F)(F)F)ccc12	none (no result: MC4R ag barr, A1 inh, Exocytosis inh, MC4R antagonist, NTR1 ag)
COc1ccccc1CN1C[C@@H]2C[C@@H](C3=Cc4cccc(OC)c4OC3)N3CCC[C@@]23C1=O	MC4R antagonist 32.7 | U2OS cAMP counter inactive | MC4R cAMP antag inactive
Cc1ccc(C)c(NC(=O)C2CCCN2S(=O)(=O)c2cccc3cccnc23)c1 (stereo not given)	none (no result: MC4R ag barr, A1 inh, Exocytosis inh, MC4R antagonist, NTR1 ag)
CSCCC(NC(=O)c1ccc([N+](=O)[O-])cc1Cl)C(=O)OCC(=O)NCCCc1ccccc1 (stereo not given)	MC4R antagonist 37.1 | U2OS cAMP counter 16.4 | MC4R cAMP antag 37.1
Cc1cn([C@@H](CCCCNC(=O)OC(C)(C)C)C(=O)NCCCCCCCCCCC(=O)N2CCN(C(=O)OC(C)(C)C)CC2)nn1	none (no result: sPLA2-III inh)
C=CCn1c(C2CC2)n[nH]c1=S	none
Cc1cccc(C(=O)NCC(=O)OCC(=O)c2ccc(Br)s2)c1	MC4R antagonist 44 | U2OS cAMP counter 33 | MC4R cAMP antag 70
COc1ccccc1C(O)(c1ccccc1)c1ccccc1OC	none (no result: A1 inh, NTR1 ag)
C=CCNc1cccc2c1S(=O)(=O)N[C@@H](C)CO2	none (no result: MC4R ag barr, A1 inh, Exocytosis inh, MC4R antagonist, NTR1 ag)
CCC1C(=NO)C(CC)C(c2ccccc2)NC1c1ccccc1 (stereo not given)	none
CCOc1ccc(C(=O)CC(Sc2ccc(C)cc2)C(=O)O)cc1 (stereo not given)	none
Cn1cccc1C(=O)N1CCN(S(=O)(=O)c2ccc([N+](=O)[O-])cc2)CC1	none (no result: MC4R ag barr, A1 inh, Exocytosis inh, MC4R antagonist, NTR1 ag)
O=C(/C=C/c1ccco1)OCC1CCCN2CCCCC12 (stereo not given)	MC4R antagonist 31.2 | U2OS cAMP counter inactive | MC4R cAMP antag inactive
CCC1=NN(S(=O)(=O)c2ccc(C)cc2)C(O)(C(F)(F)F)C1 (stereo not given)	MC4R antagonist 29 | U2OS cAMP counter inactive | MC4R cAMP antag inactive
COC(=O)COc1ccc(S(=O)(=O)Nc2ccccc2C(=O)OC)cc1	MC4R antagonist 35 | U2OS cAMP counter 21 | MC4R cAMP antag 35
CC(C)C[C@H](NC(=O)c1nc[nH]c1C(=O)N1CCN(C(=O)OC(C)(C)C)CC1)C(=O)OCc1ccccc1	A1 inh inconclusive, MC4R antagonist 34 | U2OS cAMP counter 16 | MC4R cAMP antag inactive
COC(=O)[C@]12C[C@H](CC(=O)NCC34CC5CC(CC(C5)C3)C4)C(=O)N(CCC3=CCCCC3)C1=C[C@H](C(C)C)O[C@@H]2C1CC1	none (no result: MC4R ag barr, A1 inh, Exocytosis inh, MC4R antagonist, NTR1 ag)
COc1ccc(CCNC2=C(Cl)C(=O)N(CCc3ccc(OC)c(OC)c3)C2=O)cc1OC	MC4R antagonist 31 | U2OS cAMP counter inactive | MC4R cAMP antag inactive
O=C(Nc1ccccn1)c1ccc(Br)s1	MC4R antagonist 31 | U2OS cAMP counter inactive | MC4R cAMP antag inactive
CCCC1CCC2(CC1)CCC2OC(=S)Nc1ccccc1C(F)(F)F (stereo not given)	none (no result: MC4R ag barr, A1 inh, Exocytosis inh, MC4R antagonist, NTR1 ag)
NC(=O)c1ccc(NC(=O)COC(=O)c2ccccc2Nc2ccccc2)cc1	none
CCN(C(=O)COC(=O)CSc1ccc(C(N)=O)cc1[N+](=O)[O-])C1CCCCC1	MC4R antagonist 33 | U2OS cAMP counter inactive | MC4R cAMP antag 30
O=C(c1cc(-c2cccs2)nn1-c1ccccc1)N1CCN(S(=O)(=O)c2ccccc2)CC1	MC4R antagonist 28.7 | U2OS cAMP counter inactive | MC4R cAMP antag inactive
CCOC(=O)c1c(NC(=O)C2c3ccccc3Oc3ccccc32)sc(C(N)=O)c1C	MC4R antagonist 32 | U2OS cAMP counter inactive | MC4R cAMP antag inactive
COc1ccc(/C=C2\C(=O)ON=C2c2ccccc2)cc1OC	MC4R antagonist 31.0 | U2OS cAMP counter inactive | MC4R cAMP antag inactive
CC(=O)c1sc(C(C)(C)C)cc1NC(=O)c1ccccc1C(=O)O	MC4R antagonist 36 | U2OS cAMP counter 32 | MC4R cAMP antag 56
CC(=O)Nc1cc(-c2ccccc2N(C)C)cn2c(-c3ccc(S(C)(=O)=O)cc3)cnc12	none (no result: A1 inh, NTR1 ag)
c1ccc(-c2cccc3[nH]cc(-c4ccccc4)c23)cc1	none (no result: MC4R ag barr, A1 inh, Exocytosis inh, MC4R antagonist, NTR1 ag)
COc1ccc(CCNC(=O)c2c(N)[nH]c(C(=O)c3ccccc3)c2-c2ccc(N(C)C)cc2)cc1	none (no result: MC4R ag barr, A1 inh, Exocytosis inh, MC4R antagonist, NTR1 ag)
COC(=O)C1CN(Cc2ccc(OC)cc2)CCS(=O)(=O)N1Cc1ccccc1 (stereo not given)	none (no result: MC4R ag barr, A1 inh, Exocytosis inh, MC4R antagonist, NTR1 ag)
Cc1noc(C(=O)Nc2cccc(O)c2)c1Cl	MC4R antagonist 29 | U2OS cAMP counter inactive | MC4R cAMP antag inactive
O=C(c1ccccc1N(Cc1ccccc1)S(=O)(=O)c1ccccc1)N1CCOCC1	none
CN(C)S(=O)(=O)N1CCC(Oc2ccc(C(=O)N3CCCCCC3)cc2)CC1	none (no result: A1 inh, NTR1 ag)
Cc1ccc(OCCn2c(CCNC(=O)C3CCCCC3)nc3ccccc32)cc1	none (no result: MC4R ag barr, A1 inh, Exocytosis inh, MC4R antagonist, NTR1 ag)
COc1ccc(C(=O)N/C(=C\c2ccc3c(c2)OCO3)C(=O)NCCc2nc3ccccc3[nH]2)cc1	MC4R antagonist 29.0 | U2OS cAMP counter inactive | MC4R cAMP antag inactive
CC1CCCC(NC(=O)COC(=O)COc2ccc(C#N)cc2)C1C (stereo not given)	MC4R antagonist 36.5 | U2OS cAMP counter inactive | MC4R cAMP antag inactive
